Test: Binding affinity to Escherichia coli BL21 (DE3) IspF at 10 degC in pH 7 sodium phosphate buffer by SPR binding assay; call rule not given here
Procedure, shortened: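 Recombinant E. coli IspF expressed in BL21(DE3), >95% pure, amine-coupled to CM5 chip at ~100 μg/mL in 10 mM acetate pH 5.5 (4500–5500 RU). Ligands 0.1 μM–10 mM in 50 mM sodium phosphate pH 7, 2 mM MgCl, 30 μL/min, 10 °C; triplicate injections, blank-subtracted.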

Compound	Kd	Kd (read-out: Kd) [mM]
O=C(O)CCCC(=O)Nc1ccc2c(c1)OCO2	Not Active	–
NC(=O)CSc1cc(N)nc(N)n1	Not Active	–
Nc1nnc(-c2nonc2N)o1	Not Active	–
Nc1ccn([C@H]2O[C@@H](CO)[C@H]3OP(=O)(O)O[C@H]32)c(=O)n1 (mixture of isomers)	–	20.5

From ChEMBL document CHEMBL1153426, “A structure-based approach to ligand discovery for 2C-methyl-D-erythritol-2,4-cyclodiphosphate synthase: a target for antimicrobial therapy” (J Med Chem, 2009)
